Data taken from PMC9380797 (Indian Journal of Nuclear Medicine : IJNM : The Official …, 2022).

Columns and labels:
[1] = Blood pharmacokinetics after intravenous administration; format: in vivo, rat; conditions: rats, i.v.
Method in brief: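 Male Sprague Dawley rats (200–250 g) given 200 µCi of Tc-99m-labelled test compound via a penile vein. Blood drawn from the ocular vein at intervals over 0–120 min and counted in a well-type scintillation counter, expressed as counts per ml of blood. Peak times read from the activity–time curve.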

[2] = Bio-distribution in MNU + TP treated rats; format: in vivo, rat; conditions: for percent-specific uptake in the prostate: MNU + TP treated (carcinogen-induced) rats; for ID/g Bladder / ID/g Bone / ID/g Brain / ID/g Heart / ID/g Kidney / ID/g Large intestine / ID/g Liver / ID/g Lung / ID/g Muscle / ID/g Prostate / ID/g Small intestine / ID/g Spleen / ID/g Stomach / ID/g Thyroid: MNU + TP treated rats
[3] = Stability of the radio-complex with pH and time at room temperature; format: physicochemical
Method in brief: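 Labelling: 7.4 MBq pertechnetate added to 20 µg test compound (10% ethanol) with 40 µg SnCl2·2H2O, pH 7, 10 min at room temperature in the dark. pH varied from 2 to 10 and room-temperature stability followed over time. Purity by ITLC: acetone (free pertechnetate) and pyridine:acetic acid:water 3:5:1.5 (hydrolysed fraction); strips counted with a gamma probe. Triplicates, one-way ANOVA.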

Paper electrophoresis = format: physicochemical; conditions: 300V, 1 h
Method in brief: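 Radio-complex spotted at the central point of Whatman No. 1 paper, with sodium phosphate buffer as the mobile phase. Strip dried after the run and activity along it counted in a well-type gamma scintillation […]; the direction of migration indicates charge.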

[4] = Partition coefficient measurement log Po/w; format: physicochemical
[5] = Bio-distribution in normal control rats; format: in vivo, rat; conditions: for ID/g Bladder / ID/g Bone / ID/g Brain / ID/g Heart / ID/g Kidney / ID/g Large intestine / ID/g Liver / ID/g Lung / ID/g Muscle / ID/g Prostate / ID/g Small intestine / ID/g Spleen / ID/g Stomach / ID/g Thyroid: normal control rats; for percent-specific uptake in the prostate: normal healthy rats
Method in brief: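 Healthy adult male Sprague Dawley rats (6–7 weeks, 200–250 g) given 200 µCi of Tc-99m-labelled test compound intravenously via a penile vein. Animals sacrificed at several post-injection times (1, 2, 4 and 6 h). Organs excised, weighed and counted in a well scintillation counter. %ID/g calculated against a standard of the injected dose. n=3, mean ± SD, ANOVA.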

[6] = Plasma protein binding of the radio-complex; format: in vitro ADME; conditions: rat plasma, 37°C up to 1 hr
Method in brief: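 Pellet re-suspended in 5% TCA and re-centrifuged. Precipitate and supernatant counted in a well-type gamma counter; binding given as protein-bound percent of total activity.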

Substance: Tc-99m-17-oxo-17a-aza-D-homo-5-androsten-3 β-ylphenoxyacetate [Tc-99m-17a-aza steroid]
- time of first peak in blood [1]: 50 s
- time of second peak in blood [1]: 50 min
- percent-specific uptake in the prostate ([2]; 1 h after administration): 0.913%
- percent-specific uptake in the prostate ([2]; 2 h after administration): 0.825%
- percent-specific uptake in the prostate ([2]; 4 h after administration): 0.857%
- percent-specific uptake in the prostate ([2]; 6 h after administration): 0.673%
- ID/g Bladder ([2]; First h): 1.465±0.175 ID/g
- ID/g Bladder ([2]; Fourth h): 0.897±0.456 ID/g
- ID/g Bladder ([2]; Second h): 0.979±0.247 ID/g
- ID/g Bladder ([2]; Sixth h): 0.871±0.578 ID/g
- ID/g Bone ([2]; First h): 0.437±0.237 ID/g
- ID/g Bone ([2]; Fourth h): 2.24±1.062 ID/g
- ID/g Bone ([2]; Second h): 1.381±0.609 ID/g
- ID/g Bone ([2]; Sixth h): 2.038±1.163 ID/g
- ID/g Brain ([2]; First h): 0.139±0.124 ID/g
- ID/g Brain ([2]; Fourth h): 0.149±0.085 ID/g
- ID/g Brain ([2]; Second h): 0.257±0.139 ID/g
- ID/g Brain ([2]; Sixth h): 0.132±0.048 ID/g
- ID/g Heart ([2]; First h): 0.045±0.036 ID/g
- ID/g Heart ([2]; Fourth h): 0.231±0.171 ID/g
- ID/g Heart ([2]; Second h): 0.404±0.217 ID/g
- ID/g Heart ([2]; Sixth h): 0.337±0.054 ID/g
- ID/g Kidney ([2]; First h): 6.283±0.746 ID/g
- ID/g Kidney ([2]; Fourth h): 7.836±1.861 ID/g
- ID/g Kidney ([2]; Second h): 7.37±1.162 ID/g
- ID/g Kidney ([2]; Sixth h): 8.08±1.784 ID/g
- ID/g Large intestine ([2]; First h): 0.264±0.121 ID/g
- ID/g Large intestine ([2]; Fourth h): 0.878±0.439 ID/g
- ID/g Large intestine ([2]; Second h): 0.383±0.034 ID/g
- ID/g Large intestine ([2]; Sixth h): 0.973±0.641 ID/g
- ID/g Liver ([2]; First h): 3.48±0.676 ID/g
- ID/g Liver ([2]; Fourth h): 8.693±0.784 ID/g
- ID/g Liver ([2]; Second h): 6.767±0.496 ID/g
- ID/g Liver ([2]; Sixth h): 9.673±0.457 ID/g
- ID/g Lung ([2]; First h): 2.903±0.553 ID/g
- ID/g Lung ([2]; Fourth h): 1.263±0.253 ID/g
- ID/g Lung ([2]; Second h): 2.44±0.216 ID/g
- ID/g Lung ([2]; Sixth h): 1.2±0.07 ID/g
- ID/g Muscle ([2]; First h): 0.097±0.075 ID/g
- ID/g Muscle ([2]; Fourth h): 0.330±0.194 ID/g
- ID/g Muscle ([2]; Second h): 0.262±0.023 ID/g
- ID/g Muscle ([2]; Sixth h): 0.310±0.022 ID/g
- ID/g Prostate ([2]; First h): 0.913±0.172 ID/g
- ID/g Prostate ([2]; Fourth h): 0.857±0.091 ID/g
- ID/g Prostate ([2]; Second h): 0.825±0.110 ID/g
- ID/g Prostate ([2]; Sixth h): 0.673±0.064 ID/g
- ID/g Small intestine ([2]; First h): 0.482±0.554 ID/g
- ID/g Small intestine ([2]; Fourth h): 0.400±0.015 ID/g
- ID/g Small intestine ([2]; Second h): 0.563±0.037 ID/g
- ID/g Small intestine ([2]; Sixth h): 0.378±0.193 ID/g
- ID/g Spleen ([2]; First h): 3.873±0.600 ID/g
- ID/g Spleen ([2]; Fourth h): 4.61±0.026 ID/g
- ID/g Spleen ([2]; Second h): 6.76±0.911 ID/g
- ID/g Spleen ([2]; Sixth h): 8.77±0.645 ID/g
- ID/g Stomach ([2]; First h): 0.142±0.038 ID/g
- ID/g Stomach ([2]; Fourth h): 0.112±0.033 ID/g
- ID/g Stomach ([2]; Second h): 0.091±0.029 ID/g
- ID/g Stomach ([2]; Sixth h): 0.069±0.023 ID/g
- ID/g Thyroid ([2]; First h): 0.356±0.163 ID/g
- ID/g Thyroid ([2]; Fourth h): 0.654±0.099 ID/g
- ID/g Thyroid ([2]; Second h): 0.698±0.037 ID/g
- ID/g Thyroid ([2]; Sixth h): 0.684±0.198 ID/g
- percent radiochemical purity ([3]; pH 2): 92.72%
- percent radiochemical purity ([3]; pH 4): 97.24%
- percent radiochemical yield ([3]; pH 10): 86.84%
- charge of the radio-complex (Paper electrophoresis): neutral
- Log Po/w [4]: 0.118 ± 0.045
- ID/g Bladder ([5]; First h): 1.758±0.706 ID/g
- ID/g Bladder ([5]; Fourth h): 1.121±0.896 ID/g
- ID/g Bladder ([5]; Second h): 1.71±0.550 ID/g
- ID/g Bladder ([5]; Sixth h): 1.840±0.724 ID/g
- ID/g Bone ([5]; First h): 1.77±0.14 ID/g
- ID/g Bone ([5]; Fourth h): 0.163±0.011 ID/g
- ID/g Bone ([5]; Second h): 0.694±0.077 ID/g
- ID/g Bone ([5]; Sixth h): 0.59±0.085 ID/g
- ID/g Brain ([5]; First h): 0.217±0.065 ID/g
- ID/g Brain ([5]; Fourth h): 0.133±0.027 ID/g
- ID/g Brain ([5]; Second h): 0.064±0.005 ID/g
- ID/g Brain ([5]; Sixth h): 0.096±0.074 ID/g
- ID/g Heart ([5]; First h): 0.416±0.005 ID/g
- ID/g Heart ([5]; Fourth h): 0.535±0.274 ID/g
- ID/g Heart ([5]; Second h): 0.547±0.065 ID/g
- ID/g Heart ([5]; Sixth h): 0.557±0.061 ID/g
- ID/g Kidney ([5]; First h): 7.476±1.300 ID/g
- ID/g Kidney ([5]; Fourth h): 13.726±2.948 ID/g
- ID/g Kidney ([5]; Second h): 9.093±0.897 ID/g
- ID/g Kidney ([5]; Sixth h): 15.403±2.545 ID/g
- ID/g Large intestine ([5]; First h): 0.654±0.294 ID/g
- ID/g Large intestine ([5]; Fourth h): 0.635±0.079 ID/g
- ID/g Large intestine ([5]; Second h): 0.691±0.178 ID/g
- ID/g Large intestine ([5]; Sixth h): 0.915±0.186 ID/g
- ID/g Liver ([5]; First h): 4.44±0.836 ID/g
- ID/g Liver ([5]; Fourth h): 9.423±1.188 ID/g
- ID/g Liver ([5]; Second h): 5.293±1.504 ID/g
- ID/g Liver ([5]; Sixth h): 13.303±1.618 ID/g
- ID/g Lung ([5]; First h): 3.145±0.465 ID/g
- ID/g Lung ([5]; Fourth h): 3.354±2.237 ID/g
- ID/g Lung ([5]; Second h): 7.207±4.919 ID/g
- ID/g Lung ([5]; Sixth h): 4.292±1.191 ID/g
- ID/g Muscle ([5]; First h): 0.337±0.003 ID/g
- ID/g Muscle ([5]; Fourth h): 0.126±0.015 ID/g
- ID/g Muscle ([5]; Second h): 0.462±0.241 ID/g
- ID/g Muscle ([5]; Sixth h): 0.160±0.06 ID/g
- ID/g Prostate ([5]; First h): 0.303±0.017 ID/g
- ID/g Prostate ([5]; Fourth h): 0.298±0.079 ID/g
- ID/g Prostate ([5]; Second h): 0.518±0.133 ID/g
- ID/g Prostate ([5]; Sixth h): 0.269±0.182 ID/g
- ID/g Small intestine ([5]; First h): 0.639±0.277 ID/g
- ID/g Small intestine ([5]; Fourth h): 0.659±0.150 ID/g
- ID/g Small intestine ([5]; Second h): 1.276±0.526 ID/g
- ID/g Small intestine ([5]; Sixth h): 0.944±0.074 ID/g
- ID/g Spleen ([5]; First h): 4.002±0.245 ID/g
- ID/g Spleen ([5]; Fourth h): 8.33±1.334 ID/g
- ID/g Spleen ([5]; Second h): 5.816±0.886 ID/g
- ID/g Spleen ([5]; Sixth h): 9.04±1.165 ID/g
- ID/g Stomach ([5]; First h): 0.124±0.065 ID/g
- ID/g Stomach ([5]; Fourth h): 0.094±0.045 ID/g
- ID/g Stomach ([5]; Second h): 0.101±0.042 ID/g
- ID/g Stomach ([5]; Sixth h): 0.091±0.013 ID/g
- ID/g Thyroid ([5]; First h): 0.35±0.053 ID/g
- ID/g Thyroid ([5]; Fourth h): 0.422±0.095 ID/g
- ID/g Thyroid ([5]; Second h): 0.512±0.106 ID/g
- ID/g Thyroid ([5]; Sixth h): 0.031±0.007 ID/g
- percent-specific uptake in the prostate ([5]; 1 h after administration): 0.303%
- percent-specific uptake in the prostate ([5]; 2 h after administration): 0.518%
- percent-specific uptake in the prostate ([5]; 4 h after administration): 0.298%
- percent-specific uptake in the prostate ([5]; 6 h after administration): 0.269%
- Plasma protein binding [6]: 86.23 ± 7.08%
